Data published in PMC6548570 (Bioorganic & medicinal chemistry, 2019).

Tests used:
sigma-2 = sigma-2 (Homo sapiens, UniProt Q5BJF2); assay: Radioligand binding assay against sigma-2; conditions: for pKi ± SEM Sigma-2: displacement of [3H]-DTG, <5 = not >50% inhibition at 10 μM single concentration
Mouse liver microsomal = assay type: in vitro ADME; conditions: 37 °C
Outline: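 Mouse liver microsomes (0.4 mg/mL) with NADPH in 0.5 M phosphate buffer, test compound at 10 μM. T0 samples quenched at once with 2 volumes ice-cold acetonitrile; others shaken 60 min at 37 °C, then quenched likewise. Verapamil-HCl as control. After centrifugation, parent quantified by UPLC/MS (SRM). % remaining = (60 min/0 min concentration)×100; duplicate runs, mean reported.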

sigma-1 = sigma-1 (Homo sapiens, UniProt Q99720); assay: Radioligand binding assay against sigma-1
Sequence of sigma-1 (Q99720 whole entry): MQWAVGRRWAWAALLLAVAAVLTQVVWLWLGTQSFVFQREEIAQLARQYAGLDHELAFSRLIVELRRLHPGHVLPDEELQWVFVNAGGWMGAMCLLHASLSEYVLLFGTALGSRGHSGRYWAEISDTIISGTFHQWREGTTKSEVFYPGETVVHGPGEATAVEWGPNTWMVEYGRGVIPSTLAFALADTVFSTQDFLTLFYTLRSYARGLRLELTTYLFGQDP

Sequence of sigma-2 (Q5BJF2 whole entry): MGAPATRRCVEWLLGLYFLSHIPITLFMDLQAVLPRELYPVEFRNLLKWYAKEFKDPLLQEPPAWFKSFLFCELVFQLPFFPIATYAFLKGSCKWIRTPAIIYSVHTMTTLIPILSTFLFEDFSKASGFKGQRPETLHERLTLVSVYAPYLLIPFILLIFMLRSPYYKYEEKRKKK

Structure (SMILES) | activity against sigma-2 (in words) (sigma-2) | pKi ± SEM Sigma-2 (sigma-2) | further results
O=C(c1nn(-c2ccccc2)c2c1CC(NCc1ccc(F)cc1)CC2)N1CCCCC1 (stereo not shown) [7aa, (5-((4-Fluorobenzyl)amino)-1-phenyl-4,5,6,7-tetrahydro-1H-indazol-3-yl)(piperidin-1-yl)methanone] | no activity | <5 M | 
O=C(c1nn(-c2ccccc2)c2c1CC(NCc1ccccc1)CC2)N1CCCCC1 (stereo not shown) [7ab, (5-(Benzylamino)-1-phenyl-4,5,6,7-tetrahydro-1H-indazol-3-yl)(piperidin-1-yl)methanone] |  |  | consumption by liver microsomes after 60 minutes (in words) (Mouse liver microsomal): nearly-completely consumed
O=C(c1nn(-c2ccccc2)c2c1CC(NCCc1ccc(C(F)(F)F)cc1)CC2)N1CCCCC1 (stereo not shown) [7ac, (1-Phenyl-5-((4-(trifluoromethyl)phenethyl)amino)-4,5,6,7-tetrahydro-1H-indazol-3-yl)(piperidin-1-yl)methanone] |  | <5 M | 
O=C(c1nn(-c2ccccc2)c2c1CC(NCCc1cccc(O)c1)CC2)N1CCCCC1 (stereo not shown) [7af, (5-((3-Hydroxyphenethyl)amino)-1-phenyl-4,5,6,7-tetrahydro-1H-indazol-3-yl)(piperidin-1-yl)methanone] |  | <5 M | 
O=C(c1nn(Cc2ccccc2)c2c1CC(NCCc1ccncc1)CC2)N1CCCCC1 (stereo not shown) [7ag, (1-Benzyl-5-((2-(pyridin-4-yl)ethyl)amino)-4,5,6,7-tetrahydro-1H-indazol-3-yl)(piperidin-1-yl)methanone] |  | <5 M | 
O=C(c1nn(Cc2ccccc2)c2c1CC(NCc1ccc(F)cc1)CC2)N1CCCCC1 (stereo not shown) [7ah, (1-Benzyl-5-((4-fluorobenzyl)amino)-4,5,6,7-tetrahydro-1H-indazol-3-yl)(piperidin-1-yl)methanone] |  | <5 M | 
O=C(c1c2c(nn1-c1ccccc1)CCC(NCc1ccc(F)cc1)C2)N1CCCCC1 (stereo not shown) [7ba, (5-((4-Fluorobenzyl)amino)-2-phenyl-4,5,6,7-tetrahydro-2H-indazol-3-yl)(piperidin-1-yl)methanone] |  |  | fold more potent against sigma-2 compared to N-1 regioisomer 7aa (sigma-2; N-2 vs N-1 regioisomer): > 60 fold; fold more potent against sigma-1 compared to N-1 regioisomer 7aa (sigma-1; N-2 vs N-1 regioisomer): over 5 fold; consumption by liver microsomes after 60 minutes (in words) (Mouse liver microsomal): nearly-completely consumed
O=C(c1c2c(nn1-c1ccccc1)CCC(NCCc1ccc(C(F)(F)F)cc1)C2)N1CCCCC1 (stereo not shown) [7bc, (2-Phenyl-5-((4-(trifluoromethyl)phenethyl)amino)-4,5,6,7-tetrahydro-2H-indazol-3-yl)(piperidin-1-yl)methanone] |  | <5 M | 
O=C(c1c2c(nn1-c1ccc(F)cc1)CCC(NCc1ccc(F)cc1)C2)N1CCCCC1 (stereo not shown) [7bf, (5-((4-Fluorobenzyl)amino)-2-(4-fluorophenyl)-4,5,6,7-tetrahydro-2H-indazol-3-yl)(piperidin-1-yl)methanone] |  |  | selectivity for sigma-1 against sigma-2 (sigma-1; sigma-1 over sigma-2): over 500 fold
NC(=O)c1ccc(-n2nc3c(c2C(=O)N2CCCCC2)CC(NCCc2ccccc2)CC3)cc1 (stereo not shown) [7bg, 4-(5-(Phenethylamino)-3-(piperidine-1-carbonyl)-4,5,6,7-tetrahydro-2H-indazol-2-yl)benzamide] |  | <5 M | 
CCCn1nc(C(=O)N(C)C)c2c1CCC(OCc1ccc(F)cc1)C2 (stereo not shown) [compound 9, 5-((4-Fluorobenzyl)oxy)-N,N-dimethyl-1-propyl-4,5,6,7-tetrahydro-1H-indazole-3-carboxamide] | completely lost | <5 M | activity against sigma-1 (in words) (sigma-1): completely lost
CCCn1nc(C(=O)N(C)C)c2c1CCC(SCc1ccc(F)cc1)C2 (stereo not shown) [compound 11, 5-((4-Fluorobenzyl)thio)-N,N-dimethyl-1-propyl-4,5,6,7-tetrahydro-1H-indazole-3-carboxamide] | completely lost | <5 M | activity against sigma-1 (in words) (sigma-1): completely lost
CCCn1nc(C(=O)N(C)C)c2c1CCC(NC(=O)c1ccc(F)cc1)C2 (stereo not shown) [compound 13, 5-(4-Fluorobenzamido)-N,N-dimethyl-1-propyl-4,5,6,7-tetrahydro-1H-indazole-3-carboxamide] | complete loss of activity | <5 M | activity against sigma-1 (in words) (sigma-1): complete loss of activity
CCCn1nc(C(=O)N(C)C)c2c1CCC(NS(=O)(=O)c1ccc(F)cc1)C2 (stereo not shown) [compound 14, 5-((4-Fluorophenyl)sulfonamido)-N,N-dimethyl-1-propyl-4,5,6,7-tetrahydro-1H-indazole-3-carboxamide] | complete loss of activity | <5 M | activity against sigma-1 (in words) (sigma-1): complete loss of activity
